Assay results taken from ChEMBL document CHEMBL4043182, “On the synthesis of quinone-based BODIPY hybrids: New insights on antitumor activity and mechanism of action in cancer cells” (Bioorg Med Chem Lett, 2017).
Activity calls are given as the source filed them. The rule behind the calls is not given here.

Experiments:
SF-295 = assay: Induction of oxidative stress in human SF295 cells assessed as total GSH levels at 5 uM after 24 hrs by spectrophotometric analysis (reference value: 3.16 +/- 0.21 microg/mg); assay type: functional
HCT-116 [1] = assay: Geno-toxicity in human HCT116 cells assessed as induction of DNA damage at 2.5 to 10 uM treated 24 hrs post NAC addition measured after 24 hrs by alkaline comet assay; assay type: functional, cell-based
Outline: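 Alkaline comet assay after 24 h at 2.5, 5 and 10 µM, with or without 24 h pretreatment with 5 mM NAC. Cells were trypsinized and embedded in 0.75% low-melting agarose, then lysed at pH 10, 4 °C, ≥1 h. DNA was unwound 20 min at pH >13 and electrophoresed 20 min at 25 V, 300 mA (0.86 V/cm), then stained with ethidium bromide. 100 cells (2 slides) were scored in classes 0–4 for a damage index. Mean ± SEM, three independent experiments in triplicate.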

[2] = Selective index, ratio of IC50 for chinese hamster V79 cells to IC50 for human PC3 cells
Outline: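 Selectivity index is the ratio of the IC50 in a non-cancer murine line (V79 or L929) to the IC50 in the cancer line. […] MTT was 0.5 mg/mL for 3 h, formazan dissolved in DMSO and read at 595 nm as % of control. IC50s were derived by nonlinear regression; triplicate, at least three repeats.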

HCT-116 [3] = assay: Induction of oxidative stress in human HCT116 cells assessed as total GSH levels at 5 uM after 24 hrs by spectrophotometric analysis (reference value: 3.74 +/- 0.55 microg/mg); assay type: functional

CC1(C)OC2=C(C(=O)C(=O)c3ccccc32)C1n1cc(CNC2=[N+]3C(=C(c4ccccc4)c4ccc(Cl)n4[B-]3(F)F)C=C2)nn1 (centres undefined)
Activity (SF-295): 1.31 µg/mg
Activity (HCT-116 [1]): Active
Ratio IC50 [2]: 1.7
Activity (HCT-116 [3]): 1.78 µg/mg
